Hits are enriched below; roughly 2% of the tested compounds scored in any of these assays.
STEP inh = STEP phosphatase inhibitors, primary screen, biochemical, fluorescence intensity, uHTS; Tyrosine-protein phosphatase non-receptor type 5 (Homo sapiens), P54829; recombinant STEP, OMFP fluorogenic substrate; inhibition, % at 20 µM; 0.25% of 360,000 active;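 active means inhibition at 20 µM, scaled per plate between control wells, above about 37%, limit read from the data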
Target sequence (P54829 whole entry, looked up): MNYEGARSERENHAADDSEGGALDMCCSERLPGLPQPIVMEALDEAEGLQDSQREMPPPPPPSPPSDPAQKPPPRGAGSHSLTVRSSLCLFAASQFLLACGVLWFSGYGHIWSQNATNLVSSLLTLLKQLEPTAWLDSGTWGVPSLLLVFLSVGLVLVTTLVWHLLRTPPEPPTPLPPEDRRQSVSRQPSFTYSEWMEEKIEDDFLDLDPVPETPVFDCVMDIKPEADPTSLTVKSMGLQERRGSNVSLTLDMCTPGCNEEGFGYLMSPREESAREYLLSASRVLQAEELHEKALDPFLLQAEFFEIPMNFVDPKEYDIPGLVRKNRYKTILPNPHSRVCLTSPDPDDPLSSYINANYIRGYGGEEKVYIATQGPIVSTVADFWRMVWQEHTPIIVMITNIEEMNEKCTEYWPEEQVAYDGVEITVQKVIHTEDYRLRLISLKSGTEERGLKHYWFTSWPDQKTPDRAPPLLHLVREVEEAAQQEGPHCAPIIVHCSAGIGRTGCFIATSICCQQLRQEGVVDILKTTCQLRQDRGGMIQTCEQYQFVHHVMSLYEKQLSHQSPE
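Test system: STEP tyrosine phosphatase / Reagent: OMFP at 25 µM / Doses: 20 µM, 1% DMSO / Read-out: percent inhibition scaled to no-enzyme and uninhibited-enzyme controls, plate-pattern corrected / Detection: FITC-channel fluorescence of OMFP product / Medium: Bis-Tris buffer pH 6.0, 2.5 mM DTT, 0.005% Tween 20 / Schedule: 20 min at room temperature, dark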
Scp-1 inhibitor = Scp-1 phosphatase inhibitors, primary screen, biochemical, colorimetric, uHTS | Carboxy-terminal domain RNA polymerase II polypeptide A small phosphatase 1 (Homo … | Recombinant Scp1, phosphopeptide, malachite green phosphate absorbance | inhibition, % at 20 µM | 0.88% of 340,000 active;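 active means inhibition above about 50% at 20 µM, limit read from the data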
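Test system: SCP-1 catalytic domain; Buffer or medium: Acidic Tris acetate buffer with magnesium and detergent; Also added: Phosphorylated 17-residue peptide substrate; Compound: single 20 µM dose, 1% DMSO; Schedule: enzyme reaction 45 min at room temperature, colour 5 min, stabilisation 30 min; Signal: Phosphate-binding colour reagent, absorbance read at 630 nm.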
DNMT1 block = human DNMT1 methyltransferase inhibitors, primary screen, biochemical, molecular beacon, fluorescence, HinP1I cleavage, uHTS | DNA (cytosine-5)-methyltransferase 1 (Homo sapiens), P26358 | inhibition (reported as % activation of signal), % at 10 µM | 0.83% of 360,000 active; in the data active means inhibition above about 50%
LMPTP inh = LMPTP phosphatase inhibitors, primary screen, biochemical, fluorescence intensity, uHTS. Low molecular weight phosphotyrosine protein phosphatase (Homo sapiens), P24666. recombinant LMPTP-A, OMFP fluorogenic substrate. inhibition, % at 20 µM. 0.22% of 360,000 active. AID 651560, 2012;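 active means compounds that cut the enzyme signal by at least half of the control window in the single-dose screen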
Target sequence (P24666 whole entry, looked up): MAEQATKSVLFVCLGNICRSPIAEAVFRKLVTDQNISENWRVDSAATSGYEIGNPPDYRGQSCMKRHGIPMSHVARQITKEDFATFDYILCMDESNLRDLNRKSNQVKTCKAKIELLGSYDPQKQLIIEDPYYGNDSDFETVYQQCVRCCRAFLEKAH
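Test system: LMPTP-A, protein tyrosine phosphatase of low molecular weight; Input: 0.625 nM enzyme; Incubation: 50 min dark incubation at room temperature; Signal: endpoint fluorescence intensity from OMFP dephosphorylation; Read-out basis: % inhibition versus control wells.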
CSN deneddyl inh = inhibitors of CSN-mediated cullin deneddylation, primary screen, biochemical, fluorescence polarization, uHTS | COP9 signalosome complex subunit 5 (Homo sapiens), Q92905 | Purified CSN, SCF-Nedd8-OG deneddylation | inhibition, % at 12.5 µM | 0.38% of 360,000 active | AID 651999, 2013;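 active means pattern-corrected inhibition above about 35%, with an unprinted fluorescence ratio check between 0.5 and 1.5, limit read from the data, passing the limit was not always enough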
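Schedule: reaction 90 min, room temperature / Assay system: HEK293T-derived human Csn5 enzyme / Input: Csn5 at 0.24 nM final / Measure: inhibition of Csn5 cleavage, % / Control set: substrate-only high control, full reaction low control / Technique: fluorescence polarization of the substrate / Buffer or medium: Tris/NaCl/DTT buffer, pH 7.5 / Reagent: SCFSkp2-Nedd8OG substrate at 10 nM final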
SUMO1 PPI mod = modulators of SUMO1 protein-protein interactions, primary screen, biochemical, uHTS; Small ubiquitin-related modifier 1 (Homo sapiens), P63165; SUMO1 binding to a labelled peptide, TR-FRET, 1 h; inhibition, % at 20 µM; 0.33% of 360,000 active; in the data active means inhibition above about 37%
Each line names hits and unclear results; the compound was inactive in the other large screens.

O=C(O)/C(=C\c1ccc(Cl)c([N+](=O)[O-])c1)c1ccc(S(=O)(=O)N2CCCC2)s1	Scp-1 inhibitor 66, DNMT1 block 72
COc1ccc(C(=O)Nc2nnc(Cc3cccs3)s2)cc1OC	none
CCOC(=O)c1sc(NC(=O)C2CC(=O)N(c3ccc4c(c3)OCCO4)C2)nc1C (stereo not drawn)	none
CC(Sc1ncc(C#N)c(N)n1)C(=O)Nc1ccccc1 (stereo not drawn)	CSN deneddyl inh 54
CN1/C(=C\C=[N+](C)c2ccccc2)C(C)(C)c2ccccc21	Scp-1 inhibitor 72
CC1(Oc2cccc(F)c2)CCN(Cc2ccc(-c3ccccc3)o2)C1 (stereo not drawn)	none (no result: Scp-1 inhibitor)
COc1ccc(CC(=O)N2CCN=C2SCc2cccc([N+](=O)[O-])c2)cc1	none
Oc1ccc(-c2csc(Nc3cccc4ccccc34)n2)cc1O	LMPTP inh 62
O=C(Nc1nc(-c2ccccc2)cs1)C1CCCN(S(=O)(=O)c2ccccc2)C1 (stereo not drawn)	SUMO1 PPI mod 42.3
CCC(=O)OC1(C)C(=O)C2=COC(c3ccc(OC)cc3)=CC2=C(Br)C1=O (stereo not drawn)	SUMO1 PPI mod 50
CC1(C)NC(=O)N(CC(=O)Nc2ccc(-n3cnnn3)cc2)C1=O	none
Cc1ccc(-c2ccc(C3C(C#N)=C(N)Oc4n[nH]c(C)c43)o2)cc1 (stereo not drawn)	none
COC(=O)C1=C(C)N(C)C(C)=C(C(=O)OC)C1c1ccccc1C	none
COc1ccc(/C=C2/SC(=O)NC2=O)cc1	none
O=C(NCc1cccnc1)c1cc(S(=O)(=O)N2CCCC2)c(Cl)cc1Cl	none
Nc1[nH]c(=O)[nH]c(=O)c1N=Nc1cccc(Cl)c1	none
O=C/C=C/c1coc2ccc3ccccc3c2c1=O	Scp-1 inhibitor 103 (no result: STEP inh, DNMT1 block, LMPTP inh, CSN deneddyl inh, SUMO1 PPI mod)
O=C1CC(=O)N(Cc2ccco2)C(=S)N1	STEP inh 82.9, Scp-1 inhibitor 92.5, DNMT1 block 110.7, LMPTP inh 50.6, CSN deneddyl inh 61.5, SUMO1 PPI mod 68.7
CCCCCCCC1CC(CSc2ncn[nH]2)OC1=O (stereo not drawn)	CSN deneddyl inh 54
Cn1c(CCN2CCN(c3ccccn3)CC2)nc2cc(NC(=O)COc3ccc([N+](=O)[O-])cc3)ccc21	LMPTP inh 70.7
Cn1c(SCC(=O)N/N=C/C=C/c2ccccc2[N+](=O)[O-])nc2ccccc21	none
NS(=O)(=O)c1ccc(N/N=C/c2ccc(O)c(O)c2O)c([N+](=O)[O-])c1	LMPTP inh 65
Cc1ccc(SCc2ccc(C(=O)Nc3nccs3)o2)cc1	none
CCn1cc(C(=O)NCc2ccc3c(c2)OCO3)c(=O)c2cc(F)c(N3CCN(C(=O)c4ccco4)CC3)cc21	LMPTP inh 53
Cc1cc(C)c(C(=O)OCC(=O)Nc2cccc(S(=O)(=O)N3CCCCC3)c2)c(C)c1	CSN deneddyl inh active
O=C(O)Cc1sc(Nc2ccccc2)nc1-c1cccs1	CSN deneddyl inh 51
Nc1ccc(-c2c3ccc(=O)cc-3oc3cc(O)ccc23)c(C(=O)O)c1	DNMT1 block active
Cc1ccccc1Cn1cc(NC(=O)c2cc3nc(-c4ccco4)cc(C(F)(F)F)n3n2)cn1	none
Cc1ccccc1NC(=O)CSc1nc(COc2ccccc2)nc2ccccc12	none
O=C(O)C1C2C=CC(O2)C1C(=O)NCCC1=CCCCC1 (stereo not drawn)	DNMT1 block 53
COCCNC(=O)CSc1ccc(Cl)cc1	none
CC(Sc1ccccc1)C(=O)NCCc1ccccc1 (stereo not drawn)	CSN deneddyl inh 50.5
O=C1c2cccc3c(O)ccc(c23)C(=O)N1Cc1ccccc1	DNMT1 block 68
Cc1ccc2c(c1C)NC(C(=O)O)C1CC=CC21 (stereo not drawn)	Scp-1 inhibitor 79.5, DNMT1 block 103.1, LMPTP inh 63.1, SUMO1 PPI mod 86.5
CC(=O)c1c(C(C)=O)c(C)n(C(c2ccccc2)c2ccccc2)c1C	none
COc1ccc2nc3cc(Cl)ccc3c(Nc3ccc(O)c(CN4CCN(C)CC4)c3)c2c1	DNMT1 block 68
CC(=O)N1Cc2cc(C(=O)NCC(F)(F)F)nc(-c3cccc(-c4cc5ccccc5o4)c3)c2[C@@H]1CCO	none (no result: STEP inh, Scp-1 inhibitor, DNMT1 block)
Cn1c(=O)n(C)c2cc(/C=N/NC(=O)c3cc4cc(Br)ccc4o3)ccc21	SUMO1 PPI mod 60
COc1cc(OC)c(OC)cc1CNC(=O)c1ccc(S(=O)(=O)N2CCCCC2)cc1	none
O=S(=O)(Nc1nc(-c2ccco2)c(-c2ccco2)s1)c1ccc(F)cc1F	CSN deneddyl inh 39 (no result: Scp-1 inhibitor)
COc1ccc(CCNC(=O)c2cc3c(=O)n4cccc(C)c4nc3s2)cc1OC	SUMO1 PPI mod 40.0
O=c1[nH]c2ccccc2nc1Cc1ccc([N+](=O)[O-])cc1	none
COc1ccc(CCN2CCC(CN3C(=S)NC[C@@H]3CC(C)C)CC2)cc1OC	none
C[C@H](CO)N1C[C@H](C)[C@@H](CN(C)Cc2ccc3c(c2)OCO3)Oc2c(NS(=O)(=O)c3cn(C)cn3)cccc2C1=O	none
Cc1nc(SCC(=O)NCc2ccco2)c2c3c(sc2n1)CCCC3	none
O=C(O)CN1C(=O)C2C3CC(C2C1=O)C1C(c2ccc(F)cc2)c2sc(=O)[nH]c2SC31 (stereo not drawn)	none
COc1cccc(-n2c(SCc3cc(=O)oc4cc(O)c(O)cc34)nc3ccccc3c2=O)c1	LMPTP inh 52
O=C(O)c1c2c(nc3ccc(S(=O)(=O)N4CCC(C(=O)NC5CCCCCC5)CC4)cc13)CCCC2	SUMO1 PPI mod 41.7
CNc1ccccc1	none
COc1ccc(NC(=O)CN2CCN(CC(=O)Nc3ccc(F)cc3)CC2)c(OC)c1	none
COc1ccc2c(CN3CCN(c4ccccc4OC)CC3)cc(=O)oc2c1	CSN deneddyl inh 74 (no result: Scp-1 inhibitor)
Cc1cc(N2CCN(C(c3ccnc4ccccc34)c3nnnn3-c3c(C)cccc3C)CC2)c2ccccc2n1 (stereo not drawn)	LMPTP inh 89 (no result: STEP inh, Scp-1 inhibitor, DNMT1 block)
CC(=O)N1C[C@H]2CON(C)[C@H]2C[C@H]1c1ccc(-c2ccccc2)cc1	none (no result: Scp-1 inhibitor)
O=C(OCN1C(=O)c2ccccc2C1=O)c1cccc(S(=O)(=O)N2CCOCC2)c1	none
CCCCCCCC(=O)N/N=C(\C)c1cccnc1	CSN deneddyl inh 58
COc1ccc(CNC(=O)C2CCCN(S(=O)(=O)c3ccccc3)C2)cc1 (stereo not drawn)	none
CC1(C)C(/C=C/C=C/C=C/C=C2\N(CCCCS(=O)(=O)O)c3ccc4ccccc4c3C2(C)C)=[N+](CCCCS(=O)(=O)[O-])c2ccc3ccccc3c21	DNMT1 block 88, SUMO1 PPI mod 110
Cc1csc(SCC(=O)Nc2cccc(S(=O)(=O)N3CCCC3)c2)n1	CSN deneddyl inh 106.5
CCCN1C(=O)/C(=C/c2c(NCCCOCC)nc3c(C)cccn3c2=O)SC1=S	CSN deneddyl inh 38

Screening results as filed in PubChem.
